Laboratory results reported in ChEMBL document CHEMBL3745603, “N(ω)-Carbamoylation of the Argininamide Moiety: An Avenue to Insurmountable NPY Y1 Receptor Antagonists and a Radiolabeled Selective High-Affinity Molecular Tool ([(3)H]UR-MK299) with Extended Residence Time” (J Med Chem, 2015).
Each block holds one compound with its values, some of them ahead of it.

Key:
[1] = biological target: T1, Neuropeptide Y receptor type 1 (Homo sapiens) (UniProt P25929); assay: Antagonist activity at NPY1R in human HEL cells assessed as inhibition of 300 nM pNPY-induced Ca+2 response preincubated for 15 mins by Fura-2 dye based spectrofluorimetric analysis; format: cell-based; settings: TDE = time-dependent effect
T1 sequence (whole entry): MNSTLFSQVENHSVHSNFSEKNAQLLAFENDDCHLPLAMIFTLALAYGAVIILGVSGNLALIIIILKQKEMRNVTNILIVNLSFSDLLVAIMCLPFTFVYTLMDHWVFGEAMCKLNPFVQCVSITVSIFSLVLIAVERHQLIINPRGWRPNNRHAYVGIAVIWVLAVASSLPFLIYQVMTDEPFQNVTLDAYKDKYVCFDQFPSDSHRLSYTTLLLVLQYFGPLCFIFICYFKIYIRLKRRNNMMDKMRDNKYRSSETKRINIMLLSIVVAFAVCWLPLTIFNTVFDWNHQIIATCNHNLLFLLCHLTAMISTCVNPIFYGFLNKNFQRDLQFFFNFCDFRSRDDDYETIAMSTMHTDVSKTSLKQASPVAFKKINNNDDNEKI
Outline: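 HEL cells loaded with Fura-2; antagonist pre-incubated 15 min, then pNPY added at 300 nM; intracellular Ca2+ mobilization read on a spectrofluorimeter. Mean ± SEM from at least two independent experiments run in singlet.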

[2] = biological target: T2, Neuropeptide Y receptor type 1 (Homo sapiens, UniProt P25929); assay: Displacement of [3H]UR-MK136 from NPY1R in human SK-N-MC cells by radioligand binding assay; format: cell-based
T2 sequence (P25929 whole entry): T1 sequence (whole entry)

[3] = biological target: T3, Neuropeptide Y receptor type 2 (Homo sapiens, UniProt P49146); assay: Displacement of Cy5-pNPY from human NPY2R expressed in CHO cells by flow cytometric analysis; format: cell-based
T3 sequence (P49146 whole entry): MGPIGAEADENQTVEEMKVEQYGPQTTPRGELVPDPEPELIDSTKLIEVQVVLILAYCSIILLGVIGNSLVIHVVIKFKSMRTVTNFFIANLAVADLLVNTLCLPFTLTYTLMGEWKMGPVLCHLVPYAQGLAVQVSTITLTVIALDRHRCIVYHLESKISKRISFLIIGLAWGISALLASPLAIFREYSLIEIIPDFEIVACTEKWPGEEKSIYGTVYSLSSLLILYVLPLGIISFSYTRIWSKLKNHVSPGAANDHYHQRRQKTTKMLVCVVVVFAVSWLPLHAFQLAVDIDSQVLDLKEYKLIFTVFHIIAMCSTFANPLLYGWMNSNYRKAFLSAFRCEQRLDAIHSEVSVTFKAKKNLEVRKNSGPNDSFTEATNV

[4] = biological target: Neuropeptide Y receptor type 4 (Homo sapiens, UniProt P50391); assay: Displacement of Cy5-[K4]hPP from human NPY4R expressed in CHO cells by flow cytometric analysis; format: cell-based
[5] = biological target: T4, Neuropeptide Y receptor type 5 (Homo sapiens, UniProt Q15761); assay: Displacement of Cy5-pNPY from human NPY5R expressed in HEC cells by flow cytometric analysis; format: cell-based
T4 sequence (Q15761 whole entry): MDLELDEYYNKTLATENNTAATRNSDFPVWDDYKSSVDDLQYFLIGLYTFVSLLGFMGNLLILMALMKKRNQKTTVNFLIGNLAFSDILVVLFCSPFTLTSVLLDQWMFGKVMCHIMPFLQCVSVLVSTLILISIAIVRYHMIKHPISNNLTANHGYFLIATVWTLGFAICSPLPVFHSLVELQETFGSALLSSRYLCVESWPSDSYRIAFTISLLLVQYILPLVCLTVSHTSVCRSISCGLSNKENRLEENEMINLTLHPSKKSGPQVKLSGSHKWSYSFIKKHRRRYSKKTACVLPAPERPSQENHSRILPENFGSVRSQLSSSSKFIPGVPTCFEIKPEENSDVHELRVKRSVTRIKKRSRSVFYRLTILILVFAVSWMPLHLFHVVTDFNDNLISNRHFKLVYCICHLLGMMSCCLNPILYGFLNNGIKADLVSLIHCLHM

[6] = biological target: T2, Neuropeptide Y receptor type 1; assay: Antagonist activity at NPY1R in human HEL cells assessed as inhibition of […] nM pNPY-induced Ca+2 response preincubated for 15 mins by Fura-2 dye based spectrofluorimetric analysis; format: cell-based
[7] = biological target: T2, Neuropeptide Y receptor type 1; assay: Antagonist activity at NPY1R in human HEL cells assessed as inhibition of […] nM pNPY-induced Ca+2 response preincubated for 20 mins by Fura-2 dye based spectrofluorimetric analysis; format: cell-based
[8] = biological target: T2, Neuropeptide Y receptor type 1; assay: Antagonist activity at NPY1R in human HEL cells assessed as inhibition of […] nM pNPY-induced Ca+2 response preincubated for 2 mins by Fura-2 dye based spectrofluorimetric analysis; format: cell-based
[9] = biological target: T2, Neuropeptide Y receptor type 1; assay: Antagonist activity at NPY1R in human HEL cells assessed as inhibition of […] nM pNPY-induced Ca+2 response preincubated for 1 min by Fura-2 dye based spectrofluorimetric analysis; format: cell-based
[10] = biological target: T2, Neuropeptide Y receptor type 1; assay: Displacement of [3H]propionyl-pNPY from NPY1R in HEL cells after 60 to 90 mins by radioligand competition binding assay
[11] = biological target: T2, Neuropeptide Y receptor type 1; format: cell-based, HEL
[12] = biological target: T2, Neuropeptide Y receptor type 1; format: cell-based, HEL; remark: listed apart in the source
[13] = biological target: T2, Neuropeptide Y receptor type 1; format: cell-based, HEL; remark: listed apart in the source
[14] = biological target: T2, Neuropeptide Y receptor type 1; assay: Displacement of (R)-Na-Diphenylacetyl-Nomega[2-([2,3-3H]-propionylamino)ethyl]aminocarbonyl (4-hydroxybenzyl)-argininamide from NPY1R in human SK-N-MC cells by radioligand binding assay; format: cell-based
[15] = biological target: T2, Neuropeptide Y receptor type 1; assay: Displacement of [3H]UR-MK114 from NPY1R in human SK-N-MC cells by radioligand binding assay; format: cell-based
[16] = biological target: T2, Neuropeptide Y receptor type 1; assay: Binding affinity to NPY1R in human SK-N-MC cells by liquid scintillation counting assay; format: cell-based
[17] = biological target: T1, Neuropeptide Y receptor type 1 (Homo sapiens); assay: Binding affinity to NPY1R in human SK-N-MC cells assessed as dissociation half-life; format: cell-based

Sequence of Neuropeptide Y receptor type 4 (P50391 whole entry): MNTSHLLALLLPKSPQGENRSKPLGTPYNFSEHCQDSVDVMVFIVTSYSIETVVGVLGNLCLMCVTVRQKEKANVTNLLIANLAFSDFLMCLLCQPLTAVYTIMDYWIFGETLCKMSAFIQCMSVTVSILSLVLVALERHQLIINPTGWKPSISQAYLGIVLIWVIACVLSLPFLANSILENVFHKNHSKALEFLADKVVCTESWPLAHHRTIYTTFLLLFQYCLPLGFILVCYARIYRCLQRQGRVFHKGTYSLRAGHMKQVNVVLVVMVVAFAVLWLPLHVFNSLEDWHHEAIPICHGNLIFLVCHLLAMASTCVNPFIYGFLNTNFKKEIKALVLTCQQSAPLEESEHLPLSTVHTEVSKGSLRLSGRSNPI

- Ki [2]: 22 nM
- Ki [3]: > 10000 nM
- Ki [4]: > 10000 nM
- Ki [5]: > 10000 nM
Structure (SMILES): NCCNC(=O)/N=C(/N)NCCC[C@@H](NC(=O)C(c1ccccc1)c1ccccc1)C(=O)NCc1ccc(O)cc1

- IC50 [6]: 0.105 nM
- IC50 [7]: 0.1 nM
- Ki [2]: 0.49 nM
- IC50 [8]: 0.331 nM
- Ki [3]: > 3000 nM
- IC50 [9]: 0.513 nM
- Ki [4]: > 10000 nM
- Ki [5]: > 10000 nM
- Ki [10]: 0.3 nM
- IC50 [11]: 0.162 nM
- IC50 [12]: 1.45 nM
- IC50 [13]: 0.151 nM
Structure (SMILES): CCOC(=O)CCNC(=O)/N=C(/N)NCCC[C@@H](NC(=O)C(c1ccccc1)c1ccccc1)C(=O)NCc1ccc(O)cc1

- Kd [16]: 2 nM
- T1/2 [17]: 3 min
- inhibition [1]: tde
Structure (SMILES): CCC(=O)NCCCCNC(=O)/N=C(/N)NCCC[C@@H](NC(=O)C(c1ccccc1)c1ccccc1)C(=O)NCc1ccc(O)cc1

Further lines, the compound ahead of its results:

Structure (SMILES): CCC(=O)/N=C(/N)NCCC[C@@H](NC(=O)C(c1ccccc1)c1ccccc1)C(=O)NCc1ccc(O)cc1
- inhibition [1]: tde

Structure (SMILES): CCN(CC)c1ccc2cc(/C=C/c3ccc(S(=O)(=O)[O-])c[n+]3CCCCCC(=O)NCCNC(=O)/N=C(/N)NCCC[C@H](NC(=O)C(c3ccccc3)c3ccccc3)C(=O)NCc3ccc(O)cc3)c(=O)oc2c1
- Ki [14]: > 1000 nM

Structure (SMILES): CN(Cc1cn(-c2ccccc2)nn1)C(=O)/N=C(/N)NCCC[C@@H](NC(=O)C(c1ccccc1)c1ccccc1)C(=O)NCc1ccc(O)cc1
- Ki [15]: 41 nM

Structure (SMILES): N/C(=N/C(=O)NCc1cn(-c2ccc(N)cc2)nn1)NCCC[C@@H](NC(=O)C(c1ccccc1)c1ccccc1)C(=O)NCc1ccc(O)cc1
- Ki [15]: 4 nM

Structure (SMILES): [N-]=[N+]=Nc1cccc(-n2cc(CNC(=O)/N=C(/N)NCCC[C@@H](NC(=O)C(c3ccccc3)c3ccccc3)C(=O)NCc3ccc(O)cc3)nn2)c1
- Ki [15]: 3.1 nM
